Structures are written as SMILES.

Sequence of Carbonic anhydrase 12 (O43570 whole entry): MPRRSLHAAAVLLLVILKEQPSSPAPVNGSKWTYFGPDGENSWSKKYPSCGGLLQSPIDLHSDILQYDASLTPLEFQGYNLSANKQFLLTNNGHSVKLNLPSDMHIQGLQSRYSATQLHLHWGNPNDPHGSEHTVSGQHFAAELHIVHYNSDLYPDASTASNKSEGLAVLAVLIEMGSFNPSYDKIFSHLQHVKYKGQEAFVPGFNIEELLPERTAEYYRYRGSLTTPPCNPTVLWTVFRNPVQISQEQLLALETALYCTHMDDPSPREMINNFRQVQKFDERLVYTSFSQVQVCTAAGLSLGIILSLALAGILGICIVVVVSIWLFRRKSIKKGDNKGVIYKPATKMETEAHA

For one assay, the target named is Carbonic anhydrase 9 (Homo sapiens, UniProt Q16790). Put plainly: Inhibition of human carbonic anhydrase 9 incubated for 15 mins prior to testing by stopped flow CO2 hydration assay. An outline of the steps:
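Recombinant hCA isoform; stopped-flow CO2 hydration monitored by phenol red (0.2 mM) absorbance at 557 nm, 10−20 mM Hepes pH 7.5 or Tris pH 8.3, 20 mM Na2SO4 or NaClO4 for ionic strength; initial rates over 10−100 s, CO2 1.7 to 17 mM; inhibitor dilutions in water down to 0.01 nM, preincubated with enzyme 15 min at room temperature; uncatalyzed rate subtracted; Ki by nonlinear least squares, mean of at least three determinations.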
As usually defined, the Ki is the equilibrium dissociation constant of an inhibitor or competing ligand from its target. Lower therefore signals tighter binding. Molecule `COc1cc2c(cc1OC)C(c1ccc(Br)cc1)N(C(=O)c1ccc(S(N)(=O)=O)cc1)CC2` (racemic) showed a Ki of 90.9 nM.

Molecule `NS(=O)(=O)c1ccc(C(=O)N2CCc3cc(O)c(O)cc3C2c2ccc(Br)cc2)cc1` (racemic) registered a Ki of 81.5 nM.

Consider `COc1cc2c(cc1OC)C(c1ccc(Cl)cc1)N(C(=O)c1ccc(S(N)(=O)=O)cc1)CC2` (racemic), for which the Ki came to 91.4 nM.

As to `NS(=O)(=O)c1ccc(C(=O)N2CCc3cc(O)c(O)cc3[C@H]2c2ccccc2)cc1`, the Ki was 32.7 nM.

As for `NS(=O)(=O)c1ccc(C(=O)N2CCc3cc(O)c(O)cc3C2c2ccccc2)cc1` (racemic), the Ki was 36.9 nM.

For the molecule `COc1cc2c(cc1OC)C(c1ccccc1)N(C(=O)c1ccc(S(N)(=O)=O)cc1)CC2` (racemic), the Ki turned out to be 4.9 nM.

Take `NS(=O)(=O)c1ccc(C(=O)N2CCc3cc(O)c(O)cc3C2c2ccc(Cl)cc2)cc1` (racemic): the affinity, expressed as Ki, was 9 nM.

The molecule `COc1ccc2c(c1)CCN(C(=O)c1ccc(S(N)(=O)=O)cc1)C2c1ccccc1` (single isomer, unassigned; enantiomer 2) returned a Ki of 58.7 nM.

Molecule `NS(=O)(=O)c1ccc(C(=O)N2CCc3cc(O)ccc3C2c2ccccc2)cc1` (single isomer, unassigned; Enantiomer-1) yielded a Ki of 73.2 nM.

On to `CCCOc1ccc2c(c1)CCN(C(=O)c1ccc(S(N)(=O)=O)cc1)C2c1ccccc1` (racemic), for which the Ki turned out to be 44.5 nM.

As for `COc1cc2c(cc1OC)C(c1ccc(F)cc1)N(C(=O)c1ccc(S(N)(=O)=O)cc1)CC2` (racemic), the affinity, expressed as Ki, was 9.1 nM.

For `COc1cc2c(cc1OC)C(c1ccccc1)N(C(=O)c1ccc(S(N)(=O)=O)cc1)CC2` (single isomer, unassigned; enantiomer 2), affinity was put at a Ki of 4.8 nM.

Molecule `COc1cc2c(cc1OC)C(c1ccccc1)N(C(=O)c1ccc(S(N)(=O)=O)cc1)CC2` (single isomer, unassigned; enantiomer 1) came in with a Ki of 5 nM.

On to `COc1ccc2c(c1)CCN(C(=O)c1ccc(S(N)(=O)=O)cc1)C2c1ccccc1` (single isomer, unassigned; enantiomer 1), for which the Ki was 25.3 nM.

Molecule `COc1ccc2c(c1)CCN(C(=O)c1ccc(S(N)(=O)=O)cc1)C2c1ccccc1` (racemic) came in with a Ki of 39.2 nM.

`NS(=O)(=O)c1ccc(C(=O)N2CCc3cc(O)c(O)cc3C2c2ccc(F)cc2)cc1` (racemic) showed a Ki of 8.2 nM.

As for `NS(=O)(=O)c1ccc(C(=O)N2CCc3cc(O)c(O)cc3[C@@H]2c2ccccc2)cc1`, the affinity, expressed as Ki, was 39.2 nM.

The molecule `NS(=O)(=O)c1ccc(C(=O)N2CCc3cc(O)ccc3C2c2ccccc2)cc1` (racemic) yielded a Ki of 50.6 nM.

`NS(=O)(=O)c1ccc(C(=O)N2CCc3cc(O)ccc3C2c2ccccc2)cc1` (single isomer, unassigned; enantiomer 2): the Ki was 39.8 nM.

A further assay addresses Carbonic anhydrase 12 (Homo sapiens, UniProt O43570). Put plainly: Inhibition of human carbonic anhydrase 12 incubated for 15 mins prior to testing by stopped flow CO2 hydration assay.
On to `NS(=O)(=O)c1ccc(C(=O)N2CCc3cc(O)c(O)cc3C2c2ccc(Cl)cc2)cc1` (racemic), for which affinity was put at a Ki of 7.6 nM.

These data come from ChEMBL document CHEMBL4014313, “Probing Molecular Interactions between Human Carbonic Anhydrases (hCAs) and a Novel Class of Benzenesulfonamides” (J Med Chem, 2017).
